Bioassay records (PubChem BioAssay)
Only some compounds are listed: those with a hit (about 0.64% of all), similar ones and a draw of the others.
PMI act satM6P: activators of human phosphomannose isomerase at near-saturating mannose 6-phosphate | P34949 | coupled PMI enzyme assay, resazurin fluorescence, 20 min; active compounds read high; 1 = untreated enzyme, 0 = substrate-free blank | activation factor at 20 µM | 190,000 compounds, 0.34% hits;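 active = activation factor of 2 or more at 20 µM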
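test system = human PMI in coupled enzyme assay | medium = HEPES-buffered pH 7.4 with magnesium and detergent | also added = 1.0 mM mannose-6-phosphate substrate with 0.22 mM NADP+ | compound = 20 µM single dose | times = 20 min incubation at room temperature | measured by = resorufin fluorescence (Ex 544/Em 590 nm) from resazurin via diaphorase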
TNAP inh noacc: blocks human TNAP activity with no phosphate acceptor present | purified TNAP, CDP-star luminescence, 30 min | inhibition, % at 20 µM | 200,000 compounds, 0.26% hits;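 active = tissue-nonspecific alkaline phosphatase inhibition above about 50% at 20 µM in the single-dose screen, limit read from the data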
Target sequence (P05186 whole entry, looked up): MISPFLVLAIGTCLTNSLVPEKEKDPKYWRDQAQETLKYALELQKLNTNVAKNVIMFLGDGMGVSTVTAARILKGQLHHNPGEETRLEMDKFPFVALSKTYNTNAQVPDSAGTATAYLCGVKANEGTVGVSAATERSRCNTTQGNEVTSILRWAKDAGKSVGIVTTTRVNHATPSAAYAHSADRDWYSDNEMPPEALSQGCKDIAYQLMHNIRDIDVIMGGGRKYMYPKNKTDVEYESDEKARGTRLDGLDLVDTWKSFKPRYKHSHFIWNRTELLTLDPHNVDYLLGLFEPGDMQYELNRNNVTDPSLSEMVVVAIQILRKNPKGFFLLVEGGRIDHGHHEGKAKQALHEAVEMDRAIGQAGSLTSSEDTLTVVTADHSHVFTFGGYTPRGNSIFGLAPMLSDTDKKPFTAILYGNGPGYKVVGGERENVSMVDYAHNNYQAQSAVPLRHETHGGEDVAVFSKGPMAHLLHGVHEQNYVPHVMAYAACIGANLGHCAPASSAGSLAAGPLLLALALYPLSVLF
PMI act: phosphomannose isomerase (human) activation | P34949 | purified human PMI, coupled resazurin fluorescence, 20 min; active compounds read high; 1 = vehicle control, 0 substrate-free wells | activation factor at 20 µM | 190,000 compounds, 0.005% hits;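 active = activation factor of 2 or more at 20 µM, relative to plate controls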
TNAP act hi DEA: TNAP (human) activation, high acceptor; P05186; purified TNAP, CDP-star luminescence, 1 M DEA, 30 min; active compounds read high; 0 = EDTA background, 1 = DMSO-only activity; activation factor at 20 µM; 200,000 tested, under 10 active;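 active = activation factor at least 2 at 20 µM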
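Measured by: Luminescent substrate turnover signal | Test system: Human TNAP | Input: TNAP 1/800 final | Dosing: 20 µM single point | Schedule: 30 min, room temperature | Controls: EDTA wells as negative control, DMSO wells as positive control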
TNAP inh hiacc: blocks human TNAP under high phosphate acceptor concentration; P05186; inhibition, % at 20 µM; 200,000 compounds, 0.03% hits; AID 1135; purified TNAP, CDP-star luminescence, 1 M DEA;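 active = over 50% inhibition of tissue-nonspecific alkaline phosphatase at 20 µM in the single-dose screen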
Large screens that a line does not name were inactive.

CCN(CC)S(=O)(=O)c1ccc(OC)c(NC(=O)C2CC(=O)N(c3ccc(C)cc3)C2)c1 (configuration not stated)	none
O=C(c1ccco1)N1CCN(S(=O)(=O)N2CCOCC2)CC1	none
Cc1ccccc1OCc1nnc2c3cnn(C)c3ncn12	TNAP inh noacc 55
Cc1cc(=O)[nH]c(N=N/C(=N/Nc2ccccc2C)c2ccccc2)n1	none
O=C1c2ccccc2C(=O)N1CCCc1nc2ccccc2c(=O)n1CCCn1ccnc1	TNAP inh noacc 52.9
O=S(=O)(NC(=NCCc1ccc(Cl)cc1)c1ccccc1Cl)c1cccs1	none
O=C1C2CC=CCC2C(=O)N1Cc1ccccc1 (configuration not stated)	none
C(=C\c1ccco1)/C1=NN(c2ccccc2)C(c2ccco2)C1 (configuration not stated)	PMI act satM6P 2.2
CN(C)c1ccc(CNc2nc(-c3ccccc3)nn2S(C)(=O)=O)cc1	none
Cc1ccc(NC(=O)CC(=O)NCCN2CCOCC2)cc1	none
Cc1ccc(-c2nnc(Nc3ccc4c(c3)OCO4)c3ccccc23)cc1S(N)(=O)=O	TNAP inh noacc 79
CC(/C=C/C=C/c1ccccc1)=N\NC(=O)c1cccnc1	PMI act satM6P 2.1
COc1ccc(/C=C(/C(=O)c2ccc(Cl)cc2Cl)n2cncn2)cc1	none
CC(C)CNC(=S)NC(=O)c1ccc(F)cc1	none
Cc1cc(C)c2c(N)c(C(=O)N3CCCCCC3)sc2n1	PMI act satM6P 2.3
COCCNC(=O)/C(C#N)=c1\s/c(=C\c2ccccc2OC(F)F)c(=O)n1Cc1ccccc1	none
O=C(CN1CCN(CC(=O)c2ccc(F)cc2)CC1)Nc1ccccc1Cl	PMI act satM6P 2.2
O=C(Cn1cc([N+](=O)[O-])nc1[N+](=O)[O-])N1CCN(c2ccccc2)CC1	none
CCOC(=O)Cn1nc(C)c(NC(=O)COc2ccccc2[N+](=O)[O-])c1C	none
CC(C)(C)C1CCC(=NNC(=S)NCc2ccccc2)CC1 (configuration not stated)	PMI act satM6P 2
CCc1nnc(NCC(=O)N2CCc3ccccc32)s1	PMI act satM6P 2.2
O=C(CNS(=O)(=O)c1ccccc1)N/N=C/c1ccc(O)cc1	none
CCOc1ncccc1C(=O)OCC(=O)N(CC)c1ccccc1	none
O=C(O)C(O)C(O)c1nc2ccccc2[nH]1 (configuration not stated)	none
Cc1c(CCOC(=O)CC23CC4CC(CC(C4)C2)C3)sc[n+]1Cc1ccccc1	none
CC(=O)N1CCN(CC(=O)c2ccc(Br)cc2)CC1	PMI act satM6P 2.4
CN(C)c1ccc(/C=C(\C#N)C(=O)Nc2nc3c(s2)CCN(Cc2ccccc2)C3)cc1	TNAP inh noacc 55
O=C(Nc1cc(C(=O)N2CCOCC2)ccc1N1CCCC1)c1cccs1	PMI act satM6P 2.1
O=C(Nc1ccc(C(=O)N2CCOCC2)cc1)c1cccs1	none
Nc1cccc2c1C(=O)N(C(=O)/C=C/c1ccc(F)cc1)C2=O	none
COc1ccc(-c2nc3ccccc3[nH]2)cc1	none
COC(=O)c1cc(-c2ccc(C)cc2)n[nH]1	TNAP inh noacc 90.5
Cc1ccc(/C=N/NC(=O)c2cccc(S(=O)(=O)N3CCOCC3)c2)o1	none
O=C(c1ccc(Cl)nc1)N1CCN(S(=O)(=O)c2ccc(Cl)cc2)CC1	none
CCOC(=O)C1(C)/C(=N/Nc2ccccc2OC)C(=O)C(=O)N1c1ccccc1 (configuration not stated)	none
O=C(N/N=C/c1ccco1)c1cc(-c2ccccc2)n[nH]1	TNAP inh noacc 93
O=C(CNS(=O)(=O)c1ccccc1)NNC(=O)C(Cl)Cl	TNAP inh noacc 91.6
COCCNC(=O)c1ccccc1NC(=O)CCSc1ccccc1	none
CCOc1cc(/C=N/NC(=O)CNc2cccc(C)c2)ccc1OC(=O)c1ccccc1	none
COc1ccc(-c2nc(=S)c3ccc4ccccc4c3[nH]2)cc1	PMI act satM6P 2.3
CCCc1cc(=O)n2[nH]c(CCc3ccccc3)nc2n1	none
CCc1n[nH]c2c1/C(=N/O)CCC2	none
CSC1=NC(C(Cl)(Cl)Cl)N=C(c2ccc(C)cc2)N1 (configuration not stated)	PMI act satM6P 2.3
COc1ccc(CNC(=O)COC(=O)c2n[nH]c3ccccc23)cc1OC	none
COc1ccccc1-c1nc(SCc2ccccn2)n[nH]1	TNAP inh noacc 84.3
Cc1ccc(F)c(NC(=O)/C(C#N)=C(\O)c2ccc(C(C)(C)C)cc2)c1	none
Cc1c(CCOC(=O)C23CC4CC(CC(C4)C2)C3)sc[n+]1CC#N	TNAP inh noacc 56.7
Cc1nonc1N1CCN(Cc2cn[nH]c2-c2ccc(F)cc2F)CC1	TNAP inh noacc 59.5
CC1CCCN(C(=O)COC(=O)c2n[nH]c3ccccc23)C1 (configuration not stated)	TNAP inh noacc 60
CCOc1ccc(-c2cc(N3C(=O)Nc4ccccc4N3O)n[nH]2)cc1	TNAP inh noacc 52.1
CC(=O)Oc1c(-c2ccco2)oc2ccccc2c1=O	none
COC(=O)c1cc(-c2ccc(Br)cc2)n[nH]1	TNAP inh noacc 79
Cc1nc2c3cnn(-c4ccc(C)c(C)c4)c3ncn2n1	TNAP inh noacc 81.2
O=C(NNC(=O)c1ccc(O)cc1O)c1ccc(Cl)cc1	TNAP inh noacc 76
Cc1nn(-c2cccc(Cl)c2)c2nc(-c3ccncc3)cc(C(=O)N3CCOCC3)c12	none
COc1ccc(-c2[nH]ncc2CN2C[C@@H]3CCC[C@H]2C3)c(F)c1	TNAP inh noacc 76.1
COc1ccc(-c2cc(C(=O)NN)[nH]n2)cc1	TNAP inh noacc 93
COC(=O)C(NNc1ccccc1)(NC(=O)c1ccccc1F)C(F)(F)F (configuration not stated)	PMI act satM6P 2.3
O=C(O)c1ccc(/C=N/Nc2cccc(C(F)(F)F)c2)cc1	none
CCOC(=O)c1cc(-c2ccc(C)o2)n[nH]1	TNAP inh noacc 68.5
CCCCc1nc(SCC(=O)Nc2ccc(S(N)(=O)=O)cc2)n[nH]1	TNAP inh noacc 60.2
O=C(COC(=O)c1ccc(O)cc1)Nc1ccccc1[N+](=O)[O-]	none
CSc1nncn1/N=C/c1ccc([N+](=O)[O-])cc1	none
Cc1c(CCOC(=O)c2ccc([N+](=O)[O-])cc2)sc[n+]1CC(=O)c1ccccc1	none
